Results taken from paper PMC12297526 (Communications Chemistry, 2025).
Read-outs that look alike come from different tables or passages of the source. One block for each compound: values may come before it.

Experiments:
Zn = assay type: physicochemical; conditions: pH = 6.0, 25 mM Zn(II), 37 °C, 1 mM complex; mean ± SD, n = 3
[1] = cited from earlier work; for pMn: 11 (supplement), 8, 17, 18, 34
[2] = pH-potentiometric titration, thermodynamic stability constants of Mn; assay type: physicochemical; conditions: for log KMnL: I = 0.1 M KCl, 25 °C, mean ± SD, n = 3
Outline: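 Ligand and Mn(II) (1.05:1 molar) in 0.1 M KCl titrated with 0.5 M NaOH from pH 1.7 to 12.0 at 25 °C under nitrogen. MnCl2 stock held at pH 6 and calibrated by ICP-MS. Data fitted for stability constants and speciation; titrations in triplicate. pMn calculated at pH 7.4.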

[3] = log P estimation by UPLC retention time; assay type: physicochemical; conditions: estimated from UPLC retention time with calibration standards
Outline: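 Complexes and standards (DMSO, DMF, pyridine, phenol, nitrobenzene) run on reversed-phase UPLC. C18, 2.5 μm, 2.1 × 100 mm column; 10 mM ammonium acetate/ACN gradient at 0.4 mL min−1. Calibration of log TR against known log P for the standards; complex log P read from its retention time.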

[4] = pH 7.4, 25 °C, [Cu(II)] = 10^-5 M; cited from earlier work
[5] = 20 MHz, 298 K; cited from earlier work
Solubility in pure water = assay type: physicochemical; conditions: 25 °C
normal BALB/c mice = experiment: In vivo T1-weighted MRI of normal mice, 3.0 T clinical scanner; conditions: intravenous, 0.05 mmol kg^−1
Outline: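 Male BALB/c mice (25 ± 3 g) anaesthetised with avertin (0.6 mL per 20 g) and imaged in a mouse coil at 3.0 T. Coronal and transverse T1-weighted baseline scans taken, then complex given i.v. in PBS pH 7.4 at 0.05 mmol kg−1 and scanning continued ~30 min. Relative enhancement = (SIpost – SIpre)/SIpre × 100% from ROIs on liver and kidney.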

[6] = 0.1 M KCl; ref 4 (supplement), 15; cited from earlier work
[7] = complexes with heptadentate ligands

t1/2 (dissociation half-life) (Zn): 0.25 h
Compound: CCOc1ccc(C[C@@H](CN(CCN(CC(=O)[O-])CC(=O)[O-])CC(=O)[O-])N(CC(=O)[O-])CC(=O)[O-])cc1.[Gd+3].[Na+].[Na+] [Gd(EOB-DTPA)]

Compound: O=C(O)CN1CCN(CC(=O)O)Cc2cccc(n2)CN(CC(=O)O)CC1 [PCTA]
log KMnL [1, 7]: 16.83

log KMnL [2]: 14.7
log P [3]: 0.47
Compound: O=C([O-])CN1CCNCCN(CC(=O)[O-])CCNCC1.[Mn+2] [Mn(1,7-DO2A)]

Compound: O=C([O-])CN1CCNCCN(CC(=O)[O-])Cc2cccc(n2)C1.[Mn+2] [Mn(3,9-PC2A)]
half-life (t1/2) [4]: 21 h
pMn ([1]; 0.15 M NaCl): 8.64
log KMnL ([1]; 0.15 M NaCl, 11 (supplement), 17): 17.09

Compound: Mn(EDTA)
half-life (t1/2) [4]: 0.08 h
pMn ([1]; 0.15 M NaCl): 7.83

Compound: O=C(O)CN1CCNCCN(CC(=O)O)CCN(CC(=O)O)CC1 [DO3A]
log KMnL [1, 7]: 16.55

Solubility (Solubility in pure water): 260 mg/mL
log KMnL [2]: 15.5
pMn ([2]; pH 7.4, [Mn(II)] = [L] = 10^−5 M): 7.20
log P [3]: 0.57
Compound: O=C([O-])CN1CCNCCNCCN(CC(=O)[O-])CC1.[Mn+2] [Mn(1,4-DO2A)]
half-life (t1/2) [4]: 48 h
^20r1 (relaxivity) [5]: 2.1 mM⁻¹ s⁻¹
excretion route / organ preference seen by MRI (normal BALB/c mice): predominantly excreted through the renal route
log KMnL ([1]; introduction, Mn(1,4-DO2A) vs Mn(NOTA)): 16.1

Compound: O=C(O)CN1CCNCCN(CC(=O)O)CCNCC1 [1,7-DO2A]
Σ log KiH [6]: 28.05
